Columns and labels:
rTRPV1 [1] = target: T1, rTRPV1 (Rattus norvegicus, UniProt O35433); test: [3H]RTX binding competition assay, rat TRPV1 expressed in CHO cells
How it was run: (§1)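 Both binding and function were measured on rat TRPV1 heterologously expressed in CHO cells. Affinity came from competition with [3H]RTX. Antagonism came from a functional 45Ca2+ uptake assay. Values are mean ± SEM from 3 or more experiments.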

rTRPV1 [2] = target: T1, rTRPV1; format: cell-based; conditions: rTRPV1/CHO
How it was run: as §1

T1 sequence (O35433 whole entry): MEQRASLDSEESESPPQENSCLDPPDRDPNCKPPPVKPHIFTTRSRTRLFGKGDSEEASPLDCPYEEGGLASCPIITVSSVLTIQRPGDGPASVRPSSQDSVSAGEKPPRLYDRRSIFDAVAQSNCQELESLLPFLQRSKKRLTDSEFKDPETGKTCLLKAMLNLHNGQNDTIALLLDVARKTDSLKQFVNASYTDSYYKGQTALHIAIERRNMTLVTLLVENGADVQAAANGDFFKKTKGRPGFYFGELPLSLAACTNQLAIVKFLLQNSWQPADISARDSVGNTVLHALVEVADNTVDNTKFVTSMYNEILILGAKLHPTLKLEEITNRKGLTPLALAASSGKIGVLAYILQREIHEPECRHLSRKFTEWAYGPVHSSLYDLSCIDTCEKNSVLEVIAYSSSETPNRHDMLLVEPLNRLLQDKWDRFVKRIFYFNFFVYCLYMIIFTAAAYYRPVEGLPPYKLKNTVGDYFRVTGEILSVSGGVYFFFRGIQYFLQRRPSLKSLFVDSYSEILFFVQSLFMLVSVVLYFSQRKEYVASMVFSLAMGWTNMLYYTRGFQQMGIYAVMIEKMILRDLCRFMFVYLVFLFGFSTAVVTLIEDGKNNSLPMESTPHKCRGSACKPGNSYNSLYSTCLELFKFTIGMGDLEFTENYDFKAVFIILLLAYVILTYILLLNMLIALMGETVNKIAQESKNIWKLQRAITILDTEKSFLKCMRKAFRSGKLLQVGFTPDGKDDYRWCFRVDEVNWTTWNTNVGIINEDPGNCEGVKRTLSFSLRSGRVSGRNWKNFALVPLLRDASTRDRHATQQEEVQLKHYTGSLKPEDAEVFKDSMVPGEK

SMILES: C[C@@H](C(=O)NCc1ccc(C(C)(C)C)cc1)c1ccc(NS(C)(=O)=O)c(F)c1 [54R, N-(4-tert-Butylbenzyl)-(2R)-2-[3-fluoro-4-(methylsulfonylamino)phenyl]propionamide]
- fold weaker activity compared with 54S (rTRPV1 [1]; rTRPV1, binding and antagonism together): 30- to 40 fold

SMILES: C[C@H](C(=O)NCc1ccc(C(C)(C)C)cc1)c1ccc(NS(C)(=O)=O)c(F)c1 [54S, N-(4-tert-Butylbenzyl)-(2S)-2-[3-fluoro-4-(methylsulfonylamino)phenyl]propionamide]
- fold enhancement in receptor activity compared to 54 (rTRPV1 [1]; binding and antagonism together): ~2 fold

SMILES: CC(C(=O)NCc1ccc(C(C)(C)C)cc1)c1ccc(NS(C)(=O)=O)c(Cl)c1 (stereo not shown) [compound 55, N-(4-tert-Butylbenzyl)-2-[3-chloro-4-(methylsulfonylamino)phenyl]propionamide]
- fold reduction in potency as antagonist compared to 54 (rTRPV1 [2]): 4 fold

SMILES: CC(C(=O)NCc1ccc(C(C)(C)C)cc1)c1ccc(NS(C)(=O)=O)c(Br)c1 (stereo not shown) [compound 56, N-(4-tert-Butylbenzyl)-2-[3-bromo-4-(methylsulfonylamino)phenyl]propionamide]
- fold reduction in potency as antagonist compared to 54 (rTRPV1 [2]): 4 fold

SMILES: CC(C(=O)NCc1ccc(C(C)(C)C)cc1)c1ccc(NS(C)(=O)=O)c(I)c1 (stereo not shown) [compound 57, N-(4-tert-Butylbenzyl)-2-[3-iodo-4-(methylsulfonylamino)phenyl]propionamide]
- fold reduction in potency as antagonist compared to 54 (rTRPV1 [2]): 4 fold

SMILES: CC(C(=O)NCc1ccc(C(C)(C)C)cc1)c1cc(F)c(NS(C)(=O)=O)c(F)c1 (stereo not shown) [compound 58, N-(4-tert-Butylbenzyl)-2-[3,5-difluoro-4-(methylsulfonylamino)phenyl]propionamide]
- fold enhancement in binding affinity compared to 54 (rTRPV1 [1]; rTRPV1/CHO): 2 fold

SMILES: COc1cc(C(C)C(=O)NCc2ccc(C(C)(C)C)cc2)ccc1NS(C)(=O)=O (stereo not shown) [compound 71, N-(4-tert-Butylbenzyl)-2-[3-methoxy-4-(methylsulfonylamino)phenyl]propionamide]
- fold reduced activity in binding affinity and antagonism (rTRPV1 [1]; rTRPV1/CHO, binding and antagonism together, compared with 54): 10 to 30 fold
